# In article PMC3328401 (Journal of Medicinal Chemistry, 2012):
# Tests used:
# OVCAR-3 cells [1] = assay: Subcellular distribution of 125I-labeled reagents; assay type: cell-based, human; conditions: for ^125I in cytoplasm, 24 hours / ^125I in nucleus, 24 hours: 1 h incubation then 24 h in fresh nonradioactive medium; for ^125I in cytoplasm, 1 hour / ^125I in nucleus, 1 hour: 1 h incubation, 55.5 kBq/mL
# Procedure, shortened: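 OVCAR-3 cells were kept in RPMI-1640 with insulin, 2 mM L-glutamine and 20% FBS and expanded as intraperitoneal xenografts in athymic nude mice. Cells in six T150 flasks attached overnight, then were exposed 1 h to ¹²⁵I compound (55.5 kBq/mL). Three flasks were processed immediately and three after 24 h in fresh medium. Cells were trypsinized, counted, fractionated into nuclear/cytoplasmic compartments and gamma-counted.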
# human BChE = human BChE (Homo sapiens, UniProt P06276); assay: Gel electrophoresis/autoradiography of radioactive compounds with BChE; assay type: binding; conditions: BChE 0.02 U or increasing activities, 30 min
# Chain of human BChE (P06276 29-602): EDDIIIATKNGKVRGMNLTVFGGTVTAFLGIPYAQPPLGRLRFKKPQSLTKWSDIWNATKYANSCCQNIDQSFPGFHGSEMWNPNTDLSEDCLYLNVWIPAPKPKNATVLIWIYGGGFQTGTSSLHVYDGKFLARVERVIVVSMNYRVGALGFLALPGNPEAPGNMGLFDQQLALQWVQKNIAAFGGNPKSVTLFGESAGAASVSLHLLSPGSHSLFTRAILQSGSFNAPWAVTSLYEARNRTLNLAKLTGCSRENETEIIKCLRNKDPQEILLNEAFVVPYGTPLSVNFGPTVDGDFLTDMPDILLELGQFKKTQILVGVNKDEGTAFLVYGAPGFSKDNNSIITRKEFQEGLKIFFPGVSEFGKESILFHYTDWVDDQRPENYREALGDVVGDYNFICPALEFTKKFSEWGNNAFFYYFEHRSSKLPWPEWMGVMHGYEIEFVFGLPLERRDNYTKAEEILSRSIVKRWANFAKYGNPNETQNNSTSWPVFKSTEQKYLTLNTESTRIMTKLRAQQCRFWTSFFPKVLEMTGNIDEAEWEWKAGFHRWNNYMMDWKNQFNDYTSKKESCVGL
# Procedure, shortened: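 Radioactive compounds with human BChE were run on native and nonreducing SDS-PAGE gels at constant 150 V or 190 V for 1 h. Gels were exposed to autoradiography film at −80°C for 1–48 h, depending on applied radioactivity. Native gels were stained for BChE activity with 1 mM butyrylthiocholine iodide as substrate (Karnovsky–Roots method).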
# [2] = system: LS 174T and OVCAR-3 cancer cell lines; assay: Uptake kinetics, cell-associated activity after 3 h; assay type: cell-based, human; conditions: after 3 h incubation
# Procedure, shortened: (§1)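 Cells were plated at 2×10⁵/well in 6-well plates in 3 mL growth medium: OVCAR-3 in RPMI-1640 with 20% FBS, LS 174T in EMEM with 10% FBS. After 24 h, radiolabeled compound (~13.6–46.9 kBq/mL) was added at staggered times, up to 360 min, in triplicate. Medium was gamma-counted for radioactive concentration. Cells were washed twice with ice-cold PBS, trypsinized and gamma-counted for cell-associated activity.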
# OVCAR-3 cells [3] = assay: Uptake kinetics; assay type: cell-based, human
# Procedure, shortened: as §1
# LS 174T cells [4] = assay: Concentration-dependent uptake; assay type: cell-based, human; conditions: 3 h exposure, estimated
# LS 174T cells [5] = assay: Uptake kinetics; assay type: cell-based, human
# OVCAR-3 cells [6] = assay: Concentration-dependent uptake; assay type: cell-based, human; conditions: OVCAR-3, 3 h exposure, estimated
# [7] = Lipophilicity, shake-tube method n-octanol/phosphate buffered saline; assay type: physicochemical; conditions: n-octanol / phosphate buffered saline 10 mM, pH 6.8
# U-87 MG cells = assay: Subcellular distribution and DNA retention of 125I; assay type: cell-based, human
# Procedure, shortened: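 U-87 MG cells (~1×10⁶ per T75, EMEM with 10% FBS) were grown 24 h, then given radiolabeled compound for 1 h. They were processed immediately or after 24 h in fresh nonradioactive medium. Pellets (1,000 rpm, 4°C, 15 min) were fractionated with nuclear/cytoplasmic extraction reagents into cytoplasm, soluble nuclear and DNA fractions, which were gamma-counted. DNA-bound ¹²⁵I was also measured after genomic-tip DNA isolation. Longer exposures of 40–144 h were also run.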
# [8] = system: U-87 MG glioblastoma cells; assay: Clonogenic survival; assay type: cell-based, human; conditions: U-87, after eight weeks in culture
# [9] = Chemical hydrolysis of cycloSal phosphate triesters in phosphate buffer; assay type: physicochemical; conditions: phosphate buffer 50 mM, pH 7.3, 37°C, ~15% acetonitrile
# [10] = system: LS 174T colorectal adenocarcinoma cells; assay: Clonogenic survival and cell-retained 125I; assay type: cell-based, human; conditions: 4 h, 185 kBq/mL
# Procedure, shortened: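 LS 174T cells (2×10⁶ per T75) attached ~18 h, then exposed 4 h at 37°C to radiolabeled compound (185 kBq) or to nonradioactive medium for controls. Cells were washed, trypsinized and counted for viability. 1 mL of a 1×10⁶ cells/mL suspension was gamma-counted for cell-associated ¹²⁵I. Cells were plated in duplicate T25 flasks at 1,000, 500 and 100 cells/flask. Methanol-fixed colonies were scored after three weeks. Surviving fraction is treated/control colonies.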
# [11] = intravenously administered; cited from earlier work
# [12] = after intratumor injections; cited from earlier work
compound,measurement,setting,value
"CC(C)(C)c1cc(C(C)(C)C)c2c(c1F)COP(=O)(OC[C@H]1O[C@@H](n3cc([125I])c(=O)[nH]c3=O)C[C@@H]1O)O2 (stereo partly shown) [8b-slow, 5-[^125I]-Iodo-5′-O-[cyclo-3,5-di-(tert-butyl)-6-fluoroSaligenyl]-2′-deoxyuridine Monophosphate]","^125I in cytoplasm, 24 hours",OVCAR-3 cells [1],2.8 (0.7) cpm/10^3 cells (std dev)
same,"^125I in nucleus, 24 hours",OVCAR-3 cells [1],91.6 (5.7) cpm/10^3 cells (std dev)
same,"^125I in cytoplasm, 1 hour",OVCAR-3 cells [1],87.3 (7.5) cpm/10^3 cells (std dev)
same,"^125I in nucleus, 1 hour",OVCAR-3 cells [1],7.8 (0.6) cpm/10^3 cells (std dev)
same,binding to BChE on gel autoradiograph,human BChE,BChE activity-dependent binding
same,cell associated activity relative to the corresponding 6b diastereomer,[2],~ 180 ×
same,cell associated activity relative to the corresponding 7b diastereomer,[2],35 ×
"O=c1[nH]c(=O)n([C@H]2C[C@H](O)[C@@H](COP3(=O)OCc4ccccc4O3)O2)cc1[125I] (stereo partly shown) [6b-slow, 5-[^125I]-Iodo-5′-O-cycloSaligenyl-2′-deoxyuridine Monophosphate]",uptake ratio of slow to fast diastereomer,"OVCAR-3 cells [3]; OVCAR-3, after 90 min",~ 1.7
same,"uptake rate, slow relative to fast diastereomer","OVCAR-3 cells [3]; OVCAR-3, up to 90 min",6.5 ×
same,"^125I in cytoplasm, 24 hours",OVCAR-3 cells [1],6.0 (0.7) cpm/10^3 cells (std dev)
same,"^125I in nucleus, 24 hours",OVCAR-3 cells [1],31.3 (6.0) cpm/10^3 cells (std dev)
same,"^125I in cytoplasm, 1 hour",OVCAR-3 cells [1],14.8 (6.8) cpm/10^3 cells (std dev)
same,"^125I in nucleus, 1 hour",OVCAR-3 cells [1],4.9 (2.5) cpm/10^3 cells (std dev)
same,Bmax,LS 174T cells [4],"~ 6,800 molecules/cell"
same,uptake ratio of slow to fast diastereomer,LS 174T cells [5]; after 90 min,~ 1.7
same,"uptake rate, slow relative to fast diastereomer",LS 174T cells [5]; up to 90 min,4.6 ×
same,Bmax,OVCAR-3 cells [6],"> 50,000 molecules/cell"
same,Log P,[7],0.66 (± 0.03)
same,125I accumulated in DNA,"U-87 MG cells; U-87, 40-h incubation, 19.6 kBq/mL, genomic tips method",1.18 (0.11) mBq ^125I/cell
same,colony formation,[8],failed to produce any colonies
same,k (rate of hydrolysis),[9],0.00152 min⁻¹
"CC(C)(C)c1cc(C(C)(C)C)c2c(c1F)COP(=O)(OC[C@H]1O[C@@H](n3cc([125I])c(=O)[nH]c3=O)C[C@@H]1O)O2 (stereo partly shown) [8b-fast, 5-[^125I]-Iodo-5′-O-[cyclo-3,5-di-(tert-butyl)-6-fluoroSaligenyl]-2′-deoxyuridine Monophosphate]",cell associated activity relative to the corresponding 6b diastereomer,[2],> 110 ×
same,cell associated activity relative to the corresponding 7b diastereomer,[2],> 20 ×
"Cc1cccc2c1OP(=O)(OC[C@H]1O[C@@H](n3cc([125I])c(=O)[nH]c3=O)C[C@@H]1O)OC2 (stereo partly shown) [7b-fast, 5-[^125I]-Iodo-5′-O-cyclo(3-methylSaligenyl)-2′-deoxyuridine Monophosphate]",125I retained per cell,[10],0.196 (0.06) mBq ^125I/cell
same,k (rate of hydrolysis),[9],0.000544 min⁻¹
"O=c1[nH]c(=O)n([C@H]2C[C@H](O)[C@@H](CO)O2)cc1[125I] [^125IUdR, 5-[^125I]Iodo-2′-deoxyuridine]",time to destruction in circulation,[11],within a few min
same,injected ^125IUdR associated with one gram of tumor,[12],~ 0.02%
same,"tumor uptake, range",[12],0.001–0.06 % ID/g
"Cc1cccc2c1OP(=O)(OC[C@H]1O[C@@H](n3cc([125I])c(=O)[nH]c3=O)C[C@@H]1O)OC2 (stereo partly shown) [7b-slow, 5-[^125I]-Iodo-5′-O-cyclo(3-methylSaligenyl)-2′-deoxyuridine Monophosphate]","cell-associated radioactivity, OVCAR-3 compared to LS 174T",OVCAR-3 cells [3],1.7 ×
same,ratio of slow to fast uptake,"OVCAR-3 cells [3]; OVCAR-3, after 6 h",3.5
same,"^125I in cytoplasm, 24 hours",OVCAR-3 cells [1],1.8 (0.6) cpm/10^3 cells (std dev)
same,"^125I in nucleus, 24 hours",OVCAR-3 cells [1],29.3 (7.0) cpm/10^3 cells (std dev)
same,"^125I in cytoplasm, 1 hour",OVCAR-3 cells [1],13.0 (1.3) cpm/10^3 cells (std dev)
same,"^125I in nucleus, 1 hour",OVCAR-3 cells [1],5.4 (0.4) cpm/10^3 cells (std dev)
same,ratio of slow to fast uptake,LS 174T cells [5]; after 6 h,3.0
same,125I retained per cell,[10],0.566 (0.333) mBq ^125I/cell
same,surviving fraction,[10],0.63 (0.22) mBq
same,k (rate of hydrolysis),[9],0.000463 min⁻¹
"O=c1[nH]c(=O)n([C@H]2C[C@H](O)[C@@H](COP3(=O)OCc4ccccc4O3)O2)cc1[125I] (stereo partly shown) [6b-fast, 5-[^125I]-Iodo-5′-O-cycloSaligenyl-2′-deoxyuridine Monophosphate]",Bmax,LS 174T cells [4],"~ 1,300 molecules/cell"
same,Bmax,OVCAR-3 cells [6],"~ 7,400 molecules/cell"
same,colony formation,[8],failed to produce any colonies
same,k (rate of hydrolysis),[9],0.00225 min⁻¹
"CC(C)(C)c1cc(C(C)(C)C)c2c(c1F)COP(=O)(OC[C@H]1O[C@@H](n3cc([125I])c(=O)[nH]c3=O)C[C@@H]1F)O2 (stereo partly shown) [24b-slow, 5-[^125I]-Iodo-5′-O-[cyclo-3,5-Di-(tert-butyl)-6-fluoroSaligenyl]-3′-fluoro-2′,3′-dideoxyuridine]",binding to BChE on gel autoradiograph,human BChE,BChE activity-dependent binding
same,"uptake and retention lower in the cytoplasm, nucleus and DNA","U-87 MG cells; U-87 MG, 1 h treatment",~ 20 ×
same,presence in intracellular compartments at 24 h,"U-87 MG cells; U-87 MG, 24 h in fresh medium",practically undetectable
same,k (rate of hydrolysis),[9],0.000224 min⁻¹
